Measurements reported in ChEMBL document CHEMBL1933058, “5-(2-amino-pyrimidin-4-yl)-1H-pyrrole and 2-(2-amino-pyrimidin-4-yl)-1,5,6,7-tetrahydro-pyrrolo[3,2-c]pyridin-4-one derivatives as new classes of selective and orally available Polo-like kinase 1 inhibitors” (Bioorg Med Chem Lett, 2012).
In brackets after ≈: the same amount, converted by molar mass. Activity calls are given as the source filed them. The calls are words filed in the database; no cut-off is given here.

Key:
[1] = Half life in Nu/Nu Balb Harlan mouse at 10 mg/kg, iv; format: ADME, organism-based; parameters: dose 10 mg/kg, route intravenous; conditions: in vivo
In short: (§1)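 Male Balb Nu/Nu mice (Harlan) received a single 10 mg/kg intravenous dose, n = 3 animals per study. Vehicle was either trifluoroacetate salt in dextrose or free base in 50% PEG 400/glucosate, depending on compound. Parameters were reported as mean ± standard deviation.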

[2] = target: Cyclin-dependent kinase 1/cyclin B1 (Homo sapiens, UniProt P06493); test: Inhibition of CDK1/cyclin B; format: protein-complex assay
MOLT-4 = test: Antiproliferative activity against human MOLT4 cells; format: functional, cell-based
K562 = test: Antiproliferative activity against human K562 cells; format: functional, cell-based
[3] = target: Insulin-like growth factor 1 receptor (Homo sapiens, UniProt P08069); test: Inhibition of IGFR1
[4] = target: MAP kinase-activated protein kinase 2 (Homo sapiens, UniProt P49137); test: Inhibition of MAP-KAPK2
Caco-2 = test: Apparent permeability across human Caco2 cells; format: ADME, cell-based
[5] = target: cAMP-dependent protein kinase catalytic subunit alpha (Homo sapiens, UniProt P17612); test: Inhibition of PKAalpha
[6] = target: Cyclin-dependent kinase 2/cyclin E1 (Homo sapiens, UniProt P24941); test: Inhibition of CDK2/cyclin E; format: protein-complex assay
[7] = Apparent permeability of the compound by PAMPA; format: ADME
A-375 = test: Antiproliferative activity against human A375 cells; format: functional, cell-based
A2780 [8] = test: Antiproliferative activity against human A2780 cells; format: functional, cell-based
[9] = target: Serine/threonine-protein kinase Nek6 (Homo sapiens, UniProt Q9HC98); test: Inhibition of NEK6
Chain of Serine/threonine-protein kinase Nek6 (Q9HC98 whole entry): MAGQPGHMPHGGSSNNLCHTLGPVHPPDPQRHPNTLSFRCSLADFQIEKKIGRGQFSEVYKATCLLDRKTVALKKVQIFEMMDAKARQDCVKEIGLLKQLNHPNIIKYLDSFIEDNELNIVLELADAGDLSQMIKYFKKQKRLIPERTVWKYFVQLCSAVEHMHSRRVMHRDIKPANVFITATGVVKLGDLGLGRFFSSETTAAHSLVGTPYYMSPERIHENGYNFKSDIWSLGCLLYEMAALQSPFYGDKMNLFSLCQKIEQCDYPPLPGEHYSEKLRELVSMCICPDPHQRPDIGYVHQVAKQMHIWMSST

[10] = target: Serine/threonine-protein kinase PLK2 (Homo sapiens, UniProt Q9NYY3); test: Inhibition of PLK2
Chain of Serine/threonine-protein kinase PLK2 (Q9NYY3 whole entry): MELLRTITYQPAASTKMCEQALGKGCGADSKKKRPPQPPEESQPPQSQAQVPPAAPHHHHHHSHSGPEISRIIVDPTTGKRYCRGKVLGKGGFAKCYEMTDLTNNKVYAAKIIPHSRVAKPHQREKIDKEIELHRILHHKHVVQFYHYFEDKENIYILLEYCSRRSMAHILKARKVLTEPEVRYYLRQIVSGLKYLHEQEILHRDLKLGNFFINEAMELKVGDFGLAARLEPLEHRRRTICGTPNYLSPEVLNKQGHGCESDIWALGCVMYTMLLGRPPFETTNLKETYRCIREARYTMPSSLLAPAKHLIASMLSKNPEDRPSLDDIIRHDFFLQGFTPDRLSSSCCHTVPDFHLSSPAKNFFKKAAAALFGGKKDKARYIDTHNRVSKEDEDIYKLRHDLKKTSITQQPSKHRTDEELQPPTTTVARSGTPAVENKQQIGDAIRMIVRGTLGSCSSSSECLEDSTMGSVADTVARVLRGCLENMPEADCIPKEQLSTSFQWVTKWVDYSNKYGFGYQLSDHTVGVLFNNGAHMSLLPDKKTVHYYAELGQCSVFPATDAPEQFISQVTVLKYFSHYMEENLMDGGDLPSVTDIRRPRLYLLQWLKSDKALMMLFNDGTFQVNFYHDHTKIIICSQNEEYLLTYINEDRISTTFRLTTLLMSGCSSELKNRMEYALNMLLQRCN

Aurora kinase A = target: T1, Aurora kinase A (Homo sapiens, UniProt O14965); test: Inhibition of Aurora-A
T1 sequence (O14965 whole entry): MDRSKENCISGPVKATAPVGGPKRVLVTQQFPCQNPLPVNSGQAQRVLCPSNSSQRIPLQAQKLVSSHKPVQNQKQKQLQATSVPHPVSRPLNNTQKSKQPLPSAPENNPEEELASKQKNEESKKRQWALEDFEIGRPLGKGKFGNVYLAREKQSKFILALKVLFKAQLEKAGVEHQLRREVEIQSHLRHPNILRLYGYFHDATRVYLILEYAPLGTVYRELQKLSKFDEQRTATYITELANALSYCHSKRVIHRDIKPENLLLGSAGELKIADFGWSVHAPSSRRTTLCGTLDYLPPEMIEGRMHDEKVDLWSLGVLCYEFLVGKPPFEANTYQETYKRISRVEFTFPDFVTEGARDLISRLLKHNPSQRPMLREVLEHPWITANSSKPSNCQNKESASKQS

[11] = target: Serine/threonine-protein kinase PAK 4 (Homo sapiens, UniProt O96013); test: Inhibition of PAK4
[12] = Terminal half life in Nu/Nu Balb Harlan mouse at 10 mg/kg, po; format: ADME, organism-based; parameters: dose 10 mg/kg, route oral; conditions: in vivo, read-out: beta t1/2 (converted)
[13] = Inhibition of SULU1
[14] = Solubility of the compound at pH 7; format: physicochemical; conditions: buffer
[15] = target: Vascular endothelial growth factor receptor 3 (Homo sapiens, UniProt P35916); test: Inhibition of VEGFR3
A2780 [16] = test: Induction of apoptosis in human A2780 cells assessed as PARP cleavage at 5 uM after 24 hrs by Western blotting analysis; format: functional, cell-based
In short: (§2)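 A2780 cells were treated for 24 h at 0.05, 0.5 and 5 µM, with nocodazole as positive control. Lysates were immunoblotted for pSer10 histone H3, pThr199 nucleophosmin, cyclin B1, cyclin A, PARP cleavage and caspase 3 activation.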

[17] = Antiproliferative activity against human SUP-M2 cells; format: functional, cell-based
[18] = Inhibition of CK2
[19] = target: Cell division cycle 7-related protein kinase (Homo sapiens, UniProt O00311); test: Inhibition of CDC7
[20] = target: Tyrosine-protein kinase Lck (Homo sapiens, UniProt P06239); test: Inhibition of LCK
Chain of Tyrosine-protein kinase Lck (P06239 whole entry): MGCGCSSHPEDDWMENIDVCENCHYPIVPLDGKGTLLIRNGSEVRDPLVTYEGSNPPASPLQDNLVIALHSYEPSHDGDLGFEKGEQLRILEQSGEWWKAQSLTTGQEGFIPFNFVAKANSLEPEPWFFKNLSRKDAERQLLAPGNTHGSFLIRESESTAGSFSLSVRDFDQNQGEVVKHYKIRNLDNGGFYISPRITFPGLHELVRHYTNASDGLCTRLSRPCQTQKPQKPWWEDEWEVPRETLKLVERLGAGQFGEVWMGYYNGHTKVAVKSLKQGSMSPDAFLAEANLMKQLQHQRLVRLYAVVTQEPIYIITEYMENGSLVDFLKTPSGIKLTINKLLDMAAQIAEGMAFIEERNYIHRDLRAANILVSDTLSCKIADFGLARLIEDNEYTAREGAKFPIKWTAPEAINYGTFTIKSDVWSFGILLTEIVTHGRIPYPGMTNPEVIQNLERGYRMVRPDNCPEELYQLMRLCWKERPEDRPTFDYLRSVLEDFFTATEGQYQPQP

[21] = target: Inhibitor of nuclear factor kappa-B kinase subunit beta (Homo sapiens, UniProt O14920); test: Inhibition of IKK2
LNCaP = test: Antiproliferative activity against human LNCAP cells; format: functional, cell-based
[22] = Tmax in Nu/Nu Balb Harlan mouse at 10 mg/kg, po; format: ADME, organism-based; parameters: dose 10 mg/kg, route oral; conditions: in vivo
A2780 [23] = test: Cell cycle arrest in human A2780 cells assessed as accumulation at G2/M phase at 0.05 to 5 uM after 24 hrs by FACS analysis; format: functional, cell-based
In short: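 A2780 cells were exposed for 24 h to 0.05, 0.5 or 5 µM. Cell-cycle distribution was read by flow cytometry (FACS), scoring G2-M accumulation. Nocodazole-treated cells served as positive control.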

[24] = target: Cyclin-dependent kinase 2/cyclin A (Homo sapiens, UniProt P24941); test: Inhibition of CDK2/cyclin A; format: protein-complex assay
[25] = Oral bioavailability in Nu/Nu Balb Harlan mouse at 10 mg/kg; format: ADME, organism-based; conditions: in vivo
[26] = target: Tyrosine-protein kinase JAK2 (Homo sapiens, UniProt O60674); test: Inhibition of JAK2
[27] = target: Proto-oncogene tyrosine-protein kinase receptor Ret (Homo sapiens, UniProt P07949); test: Inhibition of RET
Chain of Proto-oncogene tyrosine-protein kinase receptor Ret (P07949 whole entry): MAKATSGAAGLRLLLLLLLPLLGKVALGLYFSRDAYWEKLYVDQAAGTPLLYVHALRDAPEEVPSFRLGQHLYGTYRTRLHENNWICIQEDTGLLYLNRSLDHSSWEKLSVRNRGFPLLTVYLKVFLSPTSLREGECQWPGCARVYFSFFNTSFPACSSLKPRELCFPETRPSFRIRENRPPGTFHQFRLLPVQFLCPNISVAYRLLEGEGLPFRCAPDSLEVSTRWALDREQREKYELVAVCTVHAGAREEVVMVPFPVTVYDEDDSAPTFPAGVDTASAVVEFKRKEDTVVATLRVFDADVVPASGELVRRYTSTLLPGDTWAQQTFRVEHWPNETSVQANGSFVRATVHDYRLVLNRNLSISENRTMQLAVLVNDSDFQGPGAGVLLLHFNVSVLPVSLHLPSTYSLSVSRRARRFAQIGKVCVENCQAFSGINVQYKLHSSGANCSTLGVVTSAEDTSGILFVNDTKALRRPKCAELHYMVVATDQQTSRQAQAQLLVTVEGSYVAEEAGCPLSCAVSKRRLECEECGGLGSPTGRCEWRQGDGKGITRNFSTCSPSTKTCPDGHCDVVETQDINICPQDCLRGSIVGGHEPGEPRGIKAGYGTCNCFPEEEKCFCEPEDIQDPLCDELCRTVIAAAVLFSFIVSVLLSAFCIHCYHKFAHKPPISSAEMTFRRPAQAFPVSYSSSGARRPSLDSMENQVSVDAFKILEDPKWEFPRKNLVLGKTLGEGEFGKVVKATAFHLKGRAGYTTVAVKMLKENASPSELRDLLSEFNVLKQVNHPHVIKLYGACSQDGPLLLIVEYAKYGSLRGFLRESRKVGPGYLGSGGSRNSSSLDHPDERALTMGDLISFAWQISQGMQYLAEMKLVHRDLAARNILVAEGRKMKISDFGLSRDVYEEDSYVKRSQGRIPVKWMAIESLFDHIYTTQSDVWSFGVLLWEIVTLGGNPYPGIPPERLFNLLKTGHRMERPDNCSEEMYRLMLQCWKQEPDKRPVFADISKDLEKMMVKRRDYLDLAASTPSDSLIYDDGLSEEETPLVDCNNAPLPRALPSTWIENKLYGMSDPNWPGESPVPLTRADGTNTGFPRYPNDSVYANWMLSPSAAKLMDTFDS

MOLM-13 = test: Antiproliferative activity against human MOLM13 cells; format: functional, cell-based
[28] = target: Epidermal growth factor receptor (Homo sapiens, UniProt P04626+P00533+Q15303+P21860); test: Inhibition of EGFR1; format: protein assay
[29] = target: Glycogen synthase kinase-3 beta (Homo sapiens, UniProt P49841); test: Inhibition of GSK3-beta
A2780 [30] = test: Induction of apoptosis in human A2780 cells assessed as caspase3 activation at 5 uM after 24 hrs by Western blotting analysis; format: functional, cell-based; in short: as §2
HCT-116 = test: Antiproliferative activity against human HCT116 cells; format: functional, cell-based
[31] = target: Serine/threonine-protein kinase 26 (Homo sapiens, UniProt Q9P289); test: Inhibition of MST4
[32] = target: Cyclin-dependent kinase 4/cyclin D1 (Homo sapiens, UniProt P11802); test: Inhibition of CDK4/cyclin D1; format: protein-complex assay
A2780 [33] = test: Cell cycle arrest in human A2780 cells assessed as reduction of phospho Ser46 TCTP level at 0.05 to 5 uM after 1 hr by Western blotting analysis; format: functional, cell-based
In short: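 A2780 cells got 1 h exposure at 0.05, 0.5 and 5 µM, with nocodazole-treated cells as comparator. Western blot was used to probe the PLK1 substrate marker pSer46 TCTP and the mitotic marker pSer10 histone H3.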

[34] = target: Serine/threonine-protein kinase PLK3 (Homo sapiens, UniProt Q9H4B4); test: Inhibition of PLK3
[35] = AUC (0 to infinity) in Nu/Nu Balb Harlan mouse at 10 mg/kg, iv; format: ADME, organism-based; parameters: time infinity, dose 10 mg/kg, route intravenous; conditions: plasma; in short: as §1
[36] = target: Fibroblast growth factor receptor 1 (Homo sapiens, UniProt P11362); test: Inhibition of FGFR1
Chain of Fibroblast growth factor receptor 1 (P11362 whole entry): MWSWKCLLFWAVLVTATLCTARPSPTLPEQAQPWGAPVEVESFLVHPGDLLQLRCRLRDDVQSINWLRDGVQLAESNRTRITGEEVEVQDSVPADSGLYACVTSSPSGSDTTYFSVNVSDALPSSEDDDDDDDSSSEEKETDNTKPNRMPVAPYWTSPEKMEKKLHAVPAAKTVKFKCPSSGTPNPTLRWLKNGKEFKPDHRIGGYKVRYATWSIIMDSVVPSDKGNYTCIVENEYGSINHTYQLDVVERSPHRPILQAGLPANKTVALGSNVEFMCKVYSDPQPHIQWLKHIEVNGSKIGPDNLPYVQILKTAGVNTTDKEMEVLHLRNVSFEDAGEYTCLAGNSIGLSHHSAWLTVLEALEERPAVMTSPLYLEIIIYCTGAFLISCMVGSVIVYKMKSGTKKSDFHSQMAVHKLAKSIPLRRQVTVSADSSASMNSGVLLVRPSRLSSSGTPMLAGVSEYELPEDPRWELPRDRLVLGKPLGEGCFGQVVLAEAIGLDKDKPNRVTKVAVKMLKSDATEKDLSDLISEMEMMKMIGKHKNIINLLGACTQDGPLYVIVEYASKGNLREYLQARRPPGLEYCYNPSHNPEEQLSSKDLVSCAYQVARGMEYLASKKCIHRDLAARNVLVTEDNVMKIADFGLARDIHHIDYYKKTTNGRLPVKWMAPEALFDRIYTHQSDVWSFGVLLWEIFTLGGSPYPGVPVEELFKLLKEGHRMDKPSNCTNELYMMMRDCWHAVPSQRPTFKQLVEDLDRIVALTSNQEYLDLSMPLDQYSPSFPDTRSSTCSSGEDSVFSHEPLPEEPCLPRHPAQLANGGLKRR

[37] = Inhibition of PDGFR
[38] = target: Vascular endothelial growth factor receptor 2 (Homo sapiens, UniProt P35968); test: Inhibition of VEGFR2
Chain of Vascular endothelial growth factor receptor 2 (P35968 whole entry): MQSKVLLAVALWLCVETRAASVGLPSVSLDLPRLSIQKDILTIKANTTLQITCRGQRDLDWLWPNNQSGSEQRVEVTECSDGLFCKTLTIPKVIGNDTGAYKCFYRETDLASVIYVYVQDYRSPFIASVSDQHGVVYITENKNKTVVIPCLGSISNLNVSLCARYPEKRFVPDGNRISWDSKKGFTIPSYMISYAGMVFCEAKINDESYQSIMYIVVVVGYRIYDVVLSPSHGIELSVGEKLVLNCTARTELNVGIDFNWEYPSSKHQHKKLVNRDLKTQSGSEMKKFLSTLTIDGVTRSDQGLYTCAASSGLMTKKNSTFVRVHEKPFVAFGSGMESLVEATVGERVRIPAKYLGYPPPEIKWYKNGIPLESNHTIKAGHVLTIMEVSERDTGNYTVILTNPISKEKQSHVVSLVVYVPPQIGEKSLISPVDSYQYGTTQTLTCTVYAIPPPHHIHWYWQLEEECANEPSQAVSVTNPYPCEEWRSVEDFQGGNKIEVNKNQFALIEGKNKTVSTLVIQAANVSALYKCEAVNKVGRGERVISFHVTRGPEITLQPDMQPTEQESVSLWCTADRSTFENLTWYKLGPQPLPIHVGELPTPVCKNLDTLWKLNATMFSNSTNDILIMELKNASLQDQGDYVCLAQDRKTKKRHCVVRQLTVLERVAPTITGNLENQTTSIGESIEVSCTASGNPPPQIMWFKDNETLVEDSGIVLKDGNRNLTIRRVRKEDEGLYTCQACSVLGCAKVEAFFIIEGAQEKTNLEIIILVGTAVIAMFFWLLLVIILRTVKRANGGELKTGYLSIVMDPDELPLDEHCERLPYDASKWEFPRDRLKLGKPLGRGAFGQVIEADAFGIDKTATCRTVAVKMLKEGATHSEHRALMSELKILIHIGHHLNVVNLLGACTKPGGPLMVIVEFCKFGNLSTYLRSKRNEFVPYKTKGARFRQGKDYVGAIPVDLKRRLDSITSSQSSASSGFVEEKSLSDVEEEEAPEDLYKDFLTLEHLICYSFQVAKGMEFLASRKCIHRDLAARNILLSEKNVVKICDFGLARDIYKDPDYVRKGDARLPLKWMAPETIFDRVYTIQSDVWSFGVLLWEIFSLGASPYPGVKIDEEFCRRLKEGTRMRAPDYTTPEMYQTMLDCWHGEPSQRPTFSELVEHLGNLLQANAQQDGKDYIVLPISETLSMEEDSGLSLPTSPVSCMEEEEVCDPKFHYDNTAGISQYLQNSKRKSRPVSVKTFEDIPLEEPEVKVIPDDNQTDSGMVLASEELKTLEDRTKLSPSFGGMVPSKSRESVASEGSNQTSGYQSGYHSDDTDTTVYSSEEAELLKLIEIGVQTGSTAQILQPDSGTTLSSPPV

- half-life [1]: 0.52 h
- IC50 [2]: > 10 µM
- IC50 (MOLT-4): 0.017 µM
- IC50 (K562): 0.06 µM
- IC50 [3]: > 10 µM
- IC50 [4]: > 10 µM
- Papp (Caco-2): permeable
- IC50 [5]: > 10 µM
- IC50 [6]: > 10 µM
- Papp [7]: 5.79 ×10⁻⁶ cm/s
- IC50 (A-375): 0.027 µM
- IC50 (A2780 [8]): 0.037 µM
- IC50 [9]: > 10 µM
- IC50 [10]: > 10 µM
- IC50 (Aurora kinase A): > 10 µM
- IC50 [11]: > 10 µM
- half-life [12]: 1.4 h
- IC50 [13]: > 10 µM
- solubility [14]: 163 µM (≈ 81.7 µg/mL)
- IC50 [15]: > 10 µM
- IC50 [18]: 0.42 µM
- IC50 [19]: > 10 µM
- IC50 [20]: > 10 µM
- IC50 [21]: > 10 µM
- IC50 (LNCaP): 0.026 µM
- Tmax [22]: 1.5 h
- IC50 [24]: > 10 µM
- bioavailability [25]: 52%
- IC50 [26]: > 10 µM
- IC50 [27]: > 10 µM
- IC50 (MOLM-13): 0.021 µM
- IC50 [28]: > 10 µM
- IC50 [29]: > 10 µM
- IC50 (HCT-116): 0.032 µM
- IC50 [31]: > 10 µM
- IC50 [32]: > 10 µM
- IC50 [34]: > 10 µM
- AUC(0-inf) [35]: 5.78 µM·h
- IC50 [36]: > 10 µM
- IC50 [37]: > 10 µM
- IC50 [38]: > 10 µM
SMILES: CN1CCN(c2ccc(OC(F)(F)F)c(Nc3nccc(-c4cc5c(n4C)CCNC5=O)n3)c2)CC1
- Activity (A2780 [16]): Active
- IC50 [17]: 0.053 µM
- Activity (A2780 [23]): Active
- Activity (A2780 [30]): Active
- Activity (A2780 [33]): Active
